RGS4 inh: inhibitors of human RGS4; P49798; HEK293 M3R/RGS4 inducible, Fluo-4 calcium flux; stronger effect = higher value; triggered by carbachol at its EC20; B-score at 10 µM; 310,000 tested, 0.45% active; AID 463165;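 active means B-score, a plate-corrected calcium signal, over three deviations above library mean, with baseline fluorescence within five deviations of library mean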;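 further: RGS4 expression induced by doxycycline in cells with stable M3 receptor; B-score is computed from the integrated fluorescence ratio over baseline after carbachol; higher B-score means a larger calcium signal and so more RGS4 inhibition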
Target sequence (P49798 whole entry, looked up): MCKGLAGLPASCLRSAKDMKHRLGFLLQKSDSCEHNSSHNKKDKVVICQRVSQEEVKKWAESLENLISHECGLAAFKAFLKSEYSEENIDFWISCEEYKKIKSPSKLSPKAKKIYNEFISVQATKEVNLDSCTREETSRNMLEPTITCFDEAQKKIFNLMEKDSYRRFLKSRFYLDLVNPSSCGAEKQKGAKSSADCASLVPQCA
MrgX1 agonist: agonists of human MrgX1 receptor; MrgX1-HEK293 cells, Fluo-4 calcium fluorescence, agonist mode; stronger effect = higher value; B-score at 10 µM; 310,000 tested, 0.44% active;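 active means calcium response B-score plate-corrected fluorescence ratio at least 3 library SD, with starting fluorescence B-score inside 5 SD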
Target sequence (Q96LB2 whole entry, looked up): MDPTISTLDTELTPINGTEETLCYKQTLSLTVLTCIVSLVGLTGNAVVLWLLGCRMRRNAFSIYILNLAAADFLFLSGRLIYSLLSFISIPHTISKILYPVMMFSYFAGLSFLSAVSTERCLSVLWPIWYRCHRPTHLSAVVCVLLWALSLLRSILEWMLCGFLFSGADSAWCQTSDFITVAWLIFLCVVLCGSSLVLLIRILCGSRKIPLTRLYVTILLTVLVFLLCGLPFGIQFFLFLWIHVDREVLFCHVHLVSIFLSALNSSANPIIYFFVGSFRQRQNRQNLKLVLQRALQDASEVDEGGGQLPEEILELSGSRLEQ
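Assay system: MrgX1-expressing HEK293 cells / Amount: fifteen thousand cells per well / Doses: test compound in the initial addition of three / Timing: cells plated overnight, dye loaded 0.5 h 37 °C, 0.5 h room temperature / Technique: kinetic calcium dye fluorescence, Fluo-4 NW / Control set: positive and negative controls per plate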
MrgX1 antagonist: human MrgX1 receptor antagonism, primary screen. Q96LB2. MRGX1-HEK293 calcium flux, Fluo-4, BAM8-22 antagonism; stronger effect = lower value. B-score at 10 µM. 310,000 tested, 1.3% active;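 active means calcium-response B-score plate-corrected more than 3 library SD below zero, starting fluorescence within 5 deviations, no agonist response on first addition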;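 further: peak minus trough fluorescence over baseline after final BAM8-22 challenge near maximal dose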
MrgX1 allo act: human MrgX1 positive allosteric modulation, primary screen. B-score at 10 µM. Q96LB2. AID 588675. MrgX1-HEK293, Fluo-4 calcium flux, FDSS; stronger effect = higher value. 310,000 tested, 0.63% active;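 active means plate-corrected calcium response at least 3 library SD above typical, normal starting fluorescence, not activating the receptor alone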;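 further: compound read alongside a low EC10 to EC30 dose of BAM8-22 agonist; peak minus trough fluorescence over baseline measured at the second addition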
RGS4 pot: RGS4 potentiation or activation; HEK293 M3R/inducible RGS4, carbachol calcium flux Fluo4; stronger effect = lower value; B-score at 10 µM; 310,000 tested, 0.92% active;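 active means B-score of the integrated calcium signal more than 4 SD below the library mean, with starting fluorescence not abnormally high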;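 further: negative B-score means reduced calcium response which marks RGS4 activation or potentiation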
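Also added: carbachol at ECmax as muscarinic agonist stimulus; Assay system: HEK293 cells with stable M3R and inducible RGS4; Timing: overnight RGS4 induction, 30 min dye load 37 °C, 20 min compound RT; Measured by: Fluo4-AM (2 µM) calcium-flux fluorescence, kinetic read.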
RGS4 block valid: RGS4 inhibitor validation. HEK293 M3R/RGS4, carbachol calcium Fluo-4 fluorescence; carbachol added at its EC20; 0 = buffer wells, 100 = carbachol control. AID 492999. 1,700 tested, 65% active. shares compounds with RGS4 inh. calcium response, % at 10 µM;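 active means duplicate-averaged calcium response above the buffer-only control mean plus 5 SD of those controls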;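 further: integrated fluorescence ratio F max minus min over baseline F0; higher response in RGS4-induced cells means RGS4 inhibition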
M3R Ca ctr: non-induced cell nonspecific activity of RGS4 inhibitors. HEK293 M3R non-induced, carbachol calcium Fluo-4; submaximal (EC20) carbachol stimulus; buffer wells 0%, carbachol control wells 100%. 1,900 tested, 20% active. AID 493000. shares compounds with RGS4 inh. activity (percent), % at 10 µM; call rule not given here;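 further: RGS4 induction absent so cells express M3R without RGS4; higher means more calcium signal and flags a non-specific hit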
RGS4 inh ctr2: second RGS4 inhibitor counter-screen in uninduced cells lacking carbachol; HEK293 M3R/RGS4 non-induced, Fluo-4 calcium, no carbachol; normalised: buffer wells 0%, carbachol wells 100%; calcium response (agonist-mode artifact), % at 10 µM; 1,900 tested, 22% active; shares compounds with RGS4 inh;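 active means duplicate-averaged calcium rise in uninduced cells above buffer wells' mean plus 5 SD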
Each line names hits and unclear results; the compound was inactive in the other large screens (follow-up assays come after a bar, where shown). The list is not random: actives were taken first. Their share in the collection is about 3.5%.

CCCCC1=CC2=C(c3ccco3)C(=O)C(C)(OC(=O)c3ccc(OC)cc3)C(=O)C2=CN1CCCN(CC)CC (stereo not given)	none | RGS4 block valid inactive | M3R Ca ctr inactive | RGS4 inh ctr2 inactive
Cc1ccccc1OCC(=O)NCC(=O)OCc1ccc(Br)cc1	none
CCOC(=O)[C@@H]1[C@H]2COc3ccc(Br)cc3[C@H]2N2C(=O)N(c3cccc(Cl)c3)C(=O)[C@]12C	none | RGS4 block valid inactive | M3R Ca ctr inactive | RGS4 inh ctr2 inactive
Cc1ccc(SC(CC(=O)c2ccc(F)cc2)C(=O)O)cc1 (stereo not given)	none | M3R Ca ctr inactive | RGS4 inh ctr2 inactive
O=C1Nc2ccccc2/C1=N/N=C/c1ccc(-c2ccc([N+](=O)[O-])cc2)o1	RGS4 inh 4.8 (no result: MrgX1 agonist, MrgX1 antagonist, MrgX1 allo act) | RGS4 block valid 7.5% | M3R Ca ctr 35% | RGS4 inh ctr2 inactive
C[C@@H]1CN(C2CCN(Cc3nc(C(c4ccccc4)c4ccccc4)no3)CC2)C[C@H](C)O1	none
O=C(CC1C(=O)NCCN1C(=O)Nc1ccc(F)cc1)Nc1ccc(F)cc1 (stereo not given)	none | M3R Ca ctr inactive | RGS4 inh ctr2 inactive
Cc1noc(NS(=O)(=O)c2ccc(N/C=C\C(=O)c3ccncc3)cc2)c1C	none | M3R Ca ctr inactive | RGS4 inh ctr2 inactive
Cn1c(=O)c2c(ncn2CCC(=O)N/N=C/c2cccnc2)n(C)c1=O	none
Cc1[nH]n(-c2ccccc2)c(=O)c1C(C[N+](=O)[O-])c1ccc(Br)cc1 (stereo not given)	RGS4 inh 8.4, MrgX1 allo act 6.8 | RGS4 block valid 32% | M3R Ca ctr 51% | RGS4 inh ctr2 28%
CC(=O)CS(=O)(=O)c1ccc(Oc2ccc(S(=O)(=O)CC(C)=O)cc2)cc1	none
CC(=O)c1c(C)[nH]c(C(=O)CN2C(=O)NC(CCc3ccccc3)C2=O)c1C (stereo not given)	none
COc1ccc(C(=O)/C=C/Sc2nc3ccccc3o2)cc1	RGS4 inh 24 | RGS4 block valid 9.5% | M3R Ca ctr inactive | RGS4 inh ctr2 inactive
CC(=C/C(=O)O)/C=C/c1ccco1	RGS4 inh 5.4 | RGS4 block valid 7.0% | M3R Ca ctr inactive | RGS4 inh ctr2 inactive
Cc1ncc(CN2CCCC(C(=O)Nc3ccc(-c4cscn4)cc3)C2)cn1 (stereo not given)	none
COc1ccc(OC)c(-c2csc(N(CC3CCCO3)C(=O)C3CCCCC3)n2)c1 (stereo not given)	RGS4 inh 7.2 | RGS4 block valid 24% | M3R Ca ctr inactive | RGS4 inh ctr2 inactive
COc1ccc(-c2cn[nH]c2-c2ccc(O)cc2O)cc1	none
CCOc1ccc(/C=c2\sc3nc(-c4ccco4)nn3c2=O)cc1OCC	RGS4 inh 6 | RGS4 block valid 8.5% | M3R Ca ctr inactive | RGS4 inh ctr2 133%
COc1ccc(-c2sc3ccccc3c2C#CCO)cc1	none | RGS4 block valid inactive | M3R Ca ctr inactive | RGS4 inh ctr2 inactive
Oc1ccc(Br)cc1/C=N/n1c(C2CCCCC2)n[nH]c1=S	RGS4 inh 5.7 | RGS4 block valid 5.0% | M3R Ca ctr inactive | RGS4 inh ctr2 inactive
O=C1/C(=C/c2cccnc2)Sc2ccccc21	RGS4 inh 7.9, MrgX1 agonist 47 | RGS4 block valid 42% | M3R Ca ctr 46% | RGS4 inh ctr2 32%
COC(=O)c1ccc(N2NC(=O)/C(=C/c3ccc(OC)c(OC)c3)C2=O)cc1	RGS4 inh 6.2 | RGS4 block valid 20% | M3R Ca ctr 40% | RGS4 inh ctr2 inactive
CCCNC(C)C(=O)Nc1ccccc1C (stereo not given)	RGS4 inh 4.77 | RGS4 block valid 6.5% | M3R Ca ctr inactive | RGS4 inh ctr2 inactive
CNC(=S)N1CCN(C(=O)C2CCCO2)CC1 (stereo not given)	RGS4 inh 4.73 | RGS4 block valid inactive | M3R Ca ctr inactive | RGS4 inh ctr2 inactive
CCCCN1C(=O)C2(OCCCO2)c2cccc(C)c21	none
CSCCC(NS(=O)(=O)c1ccc(C)cc1)C(=O)NC1CCCCCC1 (stereo not given)	none | M3R Ca ctr inactive | RGS4 inh ctr2 inactive
COc1ccc(C(=O)NCCc2nnc3ccc(SCC(=O)Nc4ccccc4F)nn23)cc1	none
Cc1ccc(/C=c2/sc3n(c2=O)CCCN=3)o1	RGS4 inh 5.31 | RGS4 block valid inactive | M3R Ca ctr inactive | RGS4 inh ctr2 11.5%
COc1ccc(NC(=O)NNC(=O)CCc2ccc(O)c(O)c2)cc1OC	none
Cc1cccc(NC(=O)c2cc(-c3cccnc3)nc3c(C)cccc23)n1	none
COc1cnc(-c2ccccn2)nc1Oc1ccccc1Cl	none
O=C1/C(=C/c2ccc([N+](=O)[O-])cc2)C=C(c2ccccc2)N1c1ccccc1	none | RGS4 block valid inactive | M3R Ca ctr inactive | RGS4 inh ctr2 inactive
O=C1c2[nH]nc(-c3ccccc3O)c2C(c2ccc(F)cc2)N1Cc1ccco1 (stereo not given)	RGS4 inh 9 | RGS4 block valid 20% | M3R Ca ctr inactive | RGS4 inh ctr2 inactive
CCOc1cc(/C=C2\COc3ccccc3C2=O)cc(Br)c1OCC(=O)N(C)C	RGS4 inh 8.35 | RGS4 block valid 27.0% | M3R Ca ctr inactive | RGS4 inh ctr2 inactive
CCOC(=O)c1nn(C23CC4CC(CC(C4)C2)C3)c2c1C(=O)N(c1ccc(C)cc1)C2=O	RGS4 inh 5.2 | RGS4 block valid inactive | M3R Ca ctr inactive | RGS4 inh ctr2 100%
Cc1ccc(-c2cn(-c3ccccc3)c(SCC(N)=O)n2)cc1C	RGS4 inh 4.7 | RGS4 block valid 9.5% | M3R Ca ctr inactive | RGS4 inh ctr2 inactive
COc1ccc(OC)c(S(=O)(=O)N2CCN(c3ccccc3OC)CC2)c1	none
Cc1ccnc(NS(=O)(=O)c2ccc(NC(=O)CC(C)c3ccccc3)cc2)n1 (stereo not given)	RGS4 inh 6.2 | RGS4 block valid 5.0% | M3R Ca ctr inactive | RGS4 inh ctr2 inactive
O=C1C2CCCN2C(c2cccc(Br)c2)N1c1ccc(F)cc1 (stereo not given)	none
COc1cc2c(cc1OC)-c1cc(Nc3ccc(N(C)C)cc3)nc(=O)n1CC2	RGS4 inh 5.6 | RGS4 block valid 7.0% | M3R Ca ctr 36% | RGS4 inh ctr2 inactive
COc1ccc(-n2cccc2C=O)cc1	none
S=C1NC2=C(CCC/C2=C\c2ccccc2)C(c2ccccc2)N1 (stereo not given)	none
O=C(CC1C(=O)NCCN1C(=O)Nc1ccc(F)cc1)Nc1cc(Cl)ccc1Cl (stereo not given)	none | M3R Ca ctr inactive | RGS4 inh ctr2 10%
Cc1ccc(CC(=O)N2CC(C)OC(C)C2)cc1 (stereo not given)	none
COC(=O)/C(=C/c1c[nH]c2ccccc12)[N+](=O)[O-]	RGS4 inh 21, MrgX1 agonist 34 | RGS4 block valid 18% | M3R Ca ctr 35% | RGS4 inh ctr2 20%
Cc1[nH]n(-c2ccc(Br)cc2)c(=O)c1C=Nc1ccc(S(=O)(=O)Nc2nccs2)cc1	RGS4 inh 17.9 | RGS4 block valid 9.5% | M3R Ca ctr inactive | RGS4 inh ctr2 inactive
Cc1cc(N2CCN(c3ccccc3Cl)CC2)n2cc(-c3ccccc3)nc2n1	RGS4 inh 6 | RGS4 block valid 28% | M3R Ca ctr inactive | RGS4 inh ctr2 inactive
COc1cccc(NC(=O)c2nc(SC)ncc2Cl)c1	none

High-throughput results: PubChem, Johns Hopkins Ion Channel Center
